Results: PMC6279241 (Science signaling, 2018)

Tests used:
92.1 cells = test: Block of FR-elicited re-differentiation; assay type: cell-based, human; details: 92.1, 7 days GSK503 and 3 days FR
PRC2 (Ezh1/2) = test: Histone H3; assay type: cell-based, human; details: 92.1, 7 days GSK503, immunoblot
Summary of the method: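 92.1 cells were treated with GSK503 for 7 days, and histones were isolated with a purification kit. Samples ran on 15% SDS-PAGE, were blotted to PVDF, blocked in 5% milk/TBST, and detected with IRDye-coupled secondary antibodies. H3K27me3 densitometry was normalized to total H3 and compared with DMSO control. Three independent experiments.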

Cc1cc(C)c(CNC(=O)c2cc(-c3ccc(N4CCN(C)CC4)nc3)cc3c2c(C)cn3C(C)C)c(=O)[nH]1 [GSK503]
Ability of FR to re-differentiate cells (morphology and pigmentation) (92.1 cells): blocked | Histone H3(Lys27) trimethylation (PRC2 (Ezh1/2)): reduced
